Experimental data taken from ChEMBL document CHEMBL4304758, “Development of Peptide-Based Sirtuin Defatty-Acylase Inhibitors Identified by the Fluorescence Probe, SFP3, That Can Efficiently Measure Defatty-Acylase Activity of Sirtuin” (J Med Chem, 2019).
Calls of active or inactive are those of the source. No cut-off for these calls is given here. Non-standard residues stand in square brackets, D forms with d. Residues, ends and D or L forms follow the SMILES beside them. *: point of attachment. Lys(thiomyristoyl) = CCCCCCCCCCCCCC(=S)NCCCC[C@H](N)C(=O)O; X4 = CN(C)c1ccc(/N=N/c2ccc(CC(=O)*)cc2)cc1; X1 = O=C(Cc1ccc(/N=N/c2ccc(O)cc2)cc1)*

Assays:
[1] = biological target: T1, NAD-dependent protein deacetylase sirtuin-2 (Homo sapiens) (UniProt Q8IXJ6); test: Inhibition of recombinant human SIRT2 defatty-acylase activity using SFP3 as substrate measured at 5 mins interval for 60 mins in presence of NAD+ by fluorescence assay
T1 sequence (whole entry): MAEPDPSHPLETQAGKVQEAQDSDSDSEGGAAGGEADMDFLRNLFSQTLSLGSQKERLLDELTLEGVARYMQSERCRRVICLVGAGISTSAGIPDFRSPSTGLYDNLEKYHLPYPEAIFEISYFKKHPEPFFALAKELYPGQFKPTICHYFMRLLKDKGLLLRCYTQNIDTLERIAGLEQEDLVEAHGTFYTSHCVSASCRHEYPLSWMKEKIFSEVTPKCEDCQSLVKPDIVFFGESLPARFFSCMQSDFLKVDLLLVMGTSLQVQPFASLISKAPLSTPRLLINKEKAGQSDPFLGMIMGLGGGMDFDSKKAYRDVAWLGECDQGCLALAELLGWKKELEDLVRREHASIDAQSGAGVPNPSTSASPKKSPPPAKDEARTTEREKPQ

[2] = biological target: T1, NAD-dependent protein deacetylase sirtuin-2 (Homo sapiens); test: Inhibition of recombinant human SIRT2 defatty-acylase activity at 2 uM using SFP3 as substrate measured at 5 mins interval for 60 mins in presence of NAD+ by fluorescence assay relative to control
[3] = biological target: T1, NAD-dependent protein deacetylase sirtuin-2 (Homo sapiens); test: Inhibition of recombinant human SIRT2 demyristoylase activity at 1 uM using p53(Myr)-AMC as substrate measured after 3 hrs in presence of NAD+ and trypsin by fluorescence assay relative to control
[4] = biological target: T2, NAD-dependent protein deacetylase sirtuin-1 (Homo sapiens) (UniProt Q96EB6); test: Inhibition of recombinant human C-terminal His6-tagged SIRT1 (Met1 to Ser747 residues) defatty-acylase activity expressed in Escherichia coli at 2 uM using SFP3 as substrate measured at 5 mins interval for 60 mins in presence of NAD+ by fluorescence assay relative to control
T2 sequence (whole entry): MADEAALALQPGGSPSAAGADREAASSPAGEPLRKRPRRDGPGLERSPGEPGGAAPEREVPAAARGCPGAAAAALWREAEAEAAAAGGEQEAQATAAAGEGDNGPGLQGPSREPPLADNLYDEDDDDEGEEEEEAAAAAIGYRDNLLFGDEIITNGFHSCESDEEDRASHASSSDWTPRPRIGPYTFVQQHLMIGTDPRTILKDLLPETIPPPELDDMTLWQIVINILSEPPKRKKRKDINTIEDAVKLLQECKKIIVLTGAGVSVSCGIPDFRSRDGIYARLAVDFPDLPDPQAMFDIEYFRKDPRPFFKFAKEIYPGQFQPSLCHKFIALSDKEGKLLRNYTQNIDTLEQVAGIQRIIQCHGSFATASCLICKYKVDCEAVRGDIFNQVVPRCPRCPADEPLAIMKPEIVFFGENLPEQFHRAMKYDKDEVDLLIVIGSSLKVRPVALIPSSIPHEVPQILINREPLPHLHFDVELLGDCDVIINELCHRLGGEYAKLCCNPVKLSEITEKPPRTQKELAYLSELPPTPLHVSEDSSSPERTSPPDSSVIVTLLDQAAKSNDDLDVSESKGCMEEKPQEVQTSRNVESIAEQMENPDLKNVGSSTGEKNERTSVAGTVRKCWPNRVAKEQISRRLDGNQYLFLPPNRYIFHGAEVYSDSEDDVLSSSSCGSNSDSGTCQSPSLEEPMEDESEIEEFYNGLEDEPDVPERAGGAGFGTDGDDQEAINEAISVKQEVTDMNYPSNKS

[5] = biological target: T3, NAD-dependent protein deacetylase sirtuin-3, mitochondrial (Homo sapiens) (UniProt Q9NTG7); test: Inhibition of recombinant human SIRT3 (118 to 399 residues) defatty-acylase activity expressed in Escherichia coli at 2 uM using SFP3 as substrate measured at 5 mins interval for 60 mins in presence of NAD+ by fluorescence assay relative to control
T3 sequence (whole entry): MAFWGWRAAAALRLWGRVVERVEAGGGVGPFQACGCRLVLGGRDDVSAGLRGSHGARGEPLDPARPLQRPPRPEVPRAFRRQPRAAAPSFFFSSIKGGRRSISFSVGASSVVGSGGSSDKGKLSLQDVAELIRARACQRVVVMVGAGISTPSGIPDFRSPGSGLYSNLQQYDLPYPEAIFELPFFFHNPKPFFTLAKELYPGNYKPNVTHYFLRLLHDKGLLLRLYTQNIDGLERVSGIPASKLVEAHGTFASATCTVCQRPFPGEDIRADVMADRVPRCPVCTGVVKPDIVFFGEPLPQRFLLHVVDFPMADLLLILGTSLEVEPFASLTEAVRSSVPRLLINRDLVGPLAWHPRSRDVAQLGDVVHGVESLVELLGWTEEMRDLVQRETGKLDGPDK
How it was run: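 SIRT3 at 60 nM final with 2.5 μM SFP3 and 500 μM NAD⁺ in Tris-HCl pH 8.0, 150 mM NaCl, 1 mM DTT, 0.05% Triton X-100. Final DMSO 0.2%, or 0.5% for AGK2/NAM. Fluorescence Ex 485/Em 535 nm every 5 min for 60 min at 37 °C. n = 3.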

[6] = biological target: NAD-dependent protein deacylase sirtuin-6 (Homo sapiens) (UniProt Q8N6T7); test: Inhibition of recombinant human N-terminal polyhis-tagged SIRT6 (1 to 355 residues) defatty-acylase activity expressed in Escherichia coli at 2 uM using SFP3 as substrate measured at 5 mins interval for 60 mins in presence of NAD+ by fluorescence assay relative to control
[7] = biological target: T2, NAD-dependent protein deacetylase sirtuin-1 (Homo sapiens); test: Inhibition of recombinant human C-terminal His6-tagged SIRT1 (Met1 to Ser747 residues) demyristoylase activity expressed in Escherichia coli at 1 uM using p53(Myr)-AMC as substrate measured after 3 hrs in presence of NAD+ and trypsin by fluorescence assay relative to control
How it was run: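 SIRT1 at 14 nM final with 50 μM p53(Myr)-AMC and 500 μM NAD⁺ in Tris-HCl pH 8.0/NaCl/DTT/Triton buffer, 0.5% DMSO, 3 h at room temperature. Trypsin (100 nM final) plus nicotinamide (1 mM final) then added. Fluorescence Ex 355/Em 460 nm read every 5 min for 20 min at 37 °C. n = 3.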

[8] = biological target: T3, NAD-dependent protein deacetylase sirtuin-3, mitochondrial (Homo sapiens); test: Inhibition of recombinant human SIRT3 (118 to 399 residues) demyristoylase activity expressed in Escherichia coli at 1 uM using p53(Myr)-AMC as substrate measured after 3 hrs in presence of NAD+ and trypsin by fluorescence assay relative to control
How it was run: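 SIRT3 at 120 nM with 50 μM p53(Myr)-AMC and 500 μM NAD⁺ in Tris-HCl pH 8.0/NaCl/DTT/Triton buffer, 0.5% DMSO, 3 h at room temperature. Trypsin (100 nM) plus nicotinamide (1 mM) then added. Fluorescence Ex 355/Em 460 nm every 5 min for 20 min at 37 °C. n = 3.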

[9] = biological target: T1, NAD-dependent protein deacetylase sirtuin-2 (Homo sapiens); test: Inhibition of recombinant human SIRT2 deacylation activity at 1 uM using Fluor de Lys Sirt2 as substrate measured at 5 mins interval for 30 mins in presence of NAD+ by fluorescence assay relative to control
[10] = biological target: T1, NAD-dependent protein deacetylase sirtuin-2 (Homo sapiens); test: Inhibition of recombinant human SIRT2 demyristoylase activity using H4K16-Myr as substrate measured after 2 hrs in presence of NAD+ by HPLC analysis
How it was run: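 H4K16-Myr at 100 μM with 500 μM NAD⁺ and 175 nM SIRT2 in Tris-HCl pH 8.0/NaCl/Triton buffer without DTT, 0.5% DMSO, 2 h at 37 °C. Inhibitors at 0.1–10 μM; AGK2 at 50 μM, NAM at 500 μM. Stopped with HCl/MeOH. Demyristoylated H4K16 product measured by HPLC at 280 nm. Percent inhibition, n = 3.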

[11] = biological target: T1, NAD-dependent protein deacetylase sirtuin-2 (Homo sapiens); test: Inhibition of recombinant human SIRT2 deacylation activity using H4K16-Ac as substrate measured after 30 mins in presence of NAD+ by HPLC analysis
How it was run: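 H4K16-Ac peptide at 100 μM with 500 μM NAD⁺ and 175 nM SIRT2 in Tris-HCl pH 8.0/NaCl/Triton buffer lacking DTT, 0.5% DMSO, 30 min at 37 °C. Inhibitors at 0.01–10 μM. Stopped with HCl in MeOH. Deacetylated product quantified by reversed-phase HPLC at 280 nm.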

[12] = tested on: HeLa; test: Cytotoxicity against human HeLa cells assessed as reduction in cell viability at 50 uM measured after 72 hrs by CCK8 assay; assay type: functional, cell-based
How it was run: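 HeLa cells, 1.0 × 10⁴ per well on PLL-coated plates, grown overnight in DMEM with 10% FBS and penicillin/streptomycin, 37 °C, 5% CO₂. Compounds added in DMEM (2% DMSO stock), range 1.56–50 μM final, for 72 h. CCK-8 reagent then 2 h at 37 °C, absorbance read at 450 nm. DMSO control.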

[13] = biological target: T1, NAD-dependent protein deacetylase sirtuin-2 (Homo sapiens); test: Non-competitive inhibition of recombinant human SIRT2 defatty-acylase activity at 15 to 30 nM using SFP3 as substrate measured at 1 min interval for 30 mins in presence of varying levels of NAD+ by Michaelis-Menten plot analysis
[14] = biological target: T1, NAD-dependent protein deacetylase sirtuin-2 (Homo sapiens); test: Time-dependent inhibition of recombinant human SIRT2 defatty-acylase activity at 15.6 to 250 nM using SFP3 as substrate measured at 5 mins interval for 60 mins in presence of NAD+ by fluorescence assay

NAD-dependent protein deacylase sirtuin-6 (Homo sapiens), sequence (Q8N6T7 whole entry, the tested form may be a part): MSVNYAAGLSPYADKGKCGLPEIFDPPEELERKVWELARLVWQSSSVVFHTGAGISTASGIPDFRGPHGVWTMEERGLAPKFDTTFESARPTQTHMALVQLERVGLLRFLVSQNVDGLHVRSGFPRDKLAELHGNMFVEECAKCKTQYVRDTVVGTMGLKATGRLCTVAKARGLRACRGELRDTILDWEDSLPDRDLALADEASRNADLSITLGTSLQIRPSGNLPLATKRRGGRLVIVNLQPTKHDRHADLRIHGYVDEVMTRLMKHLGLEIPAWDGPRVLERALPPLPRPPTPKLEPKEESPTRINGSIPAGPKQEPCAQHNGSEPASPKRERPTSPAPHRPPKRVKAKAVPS

Structure (SMILES)	inhibition [6] [%]	inhibition [10]	inhibition [11]	inhibition [13]	Activity [12]	further results
O=C(Cc1ccc(/N=N/c2ccccc2)cc1)NCCCC[C@H](NC(=O)OCC1c2ccccc2-c2ccccc21)C(=O)O	–	–	–	–	–	inhibition [1]: inactive
CCCCCCCCCCCCCC(=O)NCCCC[C@H](NC(=O)OCc1ccccc1)C(=O)Nc1ccccc1	-3.5	–	–	–	–	inhibition [2]: 2.8%; inhibition [3]: 5.2%; inhibition [4]: -0.59%; inhibition [5]: -2.3%; inhibition [7]: 1.7%; inhibition [8]: 1.7%; inhibition [9]: 42%

Second part, led by results:

inhibition [6] [%]	inhibition [10]	inhibition [11]	inhibition [13]	Structure (SMILES)	Activity [12]	further results
–	Dose-dependent effect	Dose-dependent effect	Active	CCCCCCCCCCCCCC(=S)NCCCC[C@H](NC(=O)[C@@H](NC(=O)[C@H](CCCNC(=N)N)NC(C)=O)[C@@H](C)CC)C(=O)N[C@@H](CCCNC(=N)N)C(=O)N[C@@H](Cc1ccc(O)cc1)C(N)=O (Ac-RI[Lys(thiomyristoyl)]RY-NH2)	inactive	–
40	–	–	–	CC[C@H](C)[C@H](NC(=O)[C@H](CCCNC(=N)N)NC(C)=O)C(=O)N[C@@H](CCCCNC(=O)Cc1ccc(/N=N/c2ccc(N(C)C)cc2)cc1)C(=O)N[C@@H](CCCNC(=N)N)C(=O)N[C@@H](Cc1ccc(O)cc1)C(N)=O (Ac-RIK(X4)RY-NH2)	–	TDI [14]: Active
43	Dose-dependent effect	Dose-dependent effect	Active	CC[C@H](C)[C@H](NC(=O)[C@H](CCCNC(=N)N)NC(C)=O)C(=O)N[C@@H](CCCCNC(=O)Cc1ccc(/N=N/c2ccc(O)cc2)cc1)C(=O)N[C@@H](CCCNC(=N)N)C(=O)N[C@@H](Cc1ccc(O)cc1)C(N)=O (Ac-RIK(X1)RY-NH2)	inactive	–
